The subject of one assay is Dengue virus. Kind of assay: Inhibition of Dengue virus NS2B-NS3 protease using Abz-NleKRRS-3-(NO2)Y as substrate at 50 uM preincubated for 15 mins measured every sec for 15 mins by fluorimetric analysis.
The target in another assay is Prothrombin (Bos taurus) (UniProt P00735). In words: Inhibition of bovine plasma thrombin using Boc-Val-Pro-Arg-AMC as substrate at 25 uM preincubated for 15 mins measured after 10 mins by fluorimetric assay. An outline of the steps: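 Purchased bovine plasma thrombin at 10 nM final, preincubated 15 min with 25 μM inhibitor; reaction started with 50 μM substrate. Buffer 50 mM Tris-HCl pH 7.5, 150 mM NaCl, 0.05% Tween 20. Triplicate, averaged.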

Assay [1] concerns Escherichia coli. Kind of assay: Inhibition of Escherichia coli MurA using PEP as substrate assessed as inorganic phosphate release at 25 uM preincubated for 10 mins measured after 60 mins […].
In assay [2] the test system is Escherichia coli. Kind of assay: Inhibition of Escherichia coli MetAP at 10 uM after 15 mins by fluorescence analysis.

Activity calls are given as the source filed them.

Turning to `O=C1NC(=S)N/C1=C\c1ccc2ccccc2c1`, the inhibition amounted to 46% in the assay with Dengue virus, 27% against Prothrombin (Bos taurus), 32% in the assay with Escherichia coli [1] and 15% with Escherichia coli [2].
In the same order, the values of `O=C1NC(=S)S/C1=C\c1c[nH]c2ccccc12` are 44%, 26%, “inactive” and “inactive”.
For `O=C1NC(=O)/C(=C/c2ccc(O)cc2)S1` the same measures were 32%, 34%, “inactive” and “inactive”.
On to `O=C1CNC(=S)N1`, for which the inhibition result in the assay with Dengue virus, on Prothrombin (Bos taurus), in the assay on Escherichia coli [1] and in the assay on Escherichia coli [2] was “inactive” in each case.
With `O=C1NC(=S)N/C1=C\C1CCCCC1`, the inhibition was 30% in the assay on Dengue virus, 18% against Prothrombin (Bos taurus), 16% in the assay with Escherichia coli [1] and 20% with Escherichia coli [2].
In the same order, the values of `O=C1NC(=S)S/C1=C\c1c(F)c(F)c(F)c(F)c1F` are 27%, 25%, “inactive” and “inactive”.
In the same order, the values of `O=C1NC(=O)/C(=C/c2ccc3ccccc3c2)S1` are “inactive”, 19%, “inactive” and “inactive”.
In the same order, the values of `O=C1NC(=O)/C(=C/c2cccc(O)c2)N1` are 27%, 12%, “inactive” and “inactive”.
As to `O=C1CSC(=S)N1`, the inhibition with Dengue virus amounted to 14%. The inhibition result at Prothrombin (Bos taurus), with Escherichia coli [1] and in the assay on Escherichia coli [2] was “inactive” in each case.
Turning to `O=C1NC(=O)C(Cc2ccccc2)S1` (stereo not given), the inhibition result with Dengue virus, at Prothrombin (Bos taurus), in the assay with Escherichia coli [1] and in the assay on Escherichia coli [2] was “inactive” throughout.
On to `COc1ccc(/C=C2\NC(=S)NC2=O)cc1OC`, for which the inhibition in the assay on Dengue virus came out at 44%; at Prothrombin (Bos taurus) it was 20%; in the assay on Escherichia coli [1], 18%; in the assay on Escherichia coli [2] it was 11%.
Turning to `O=C1NC(=S)S/C1=C\C1CCCCC1`, the inhibition worked out at 22% in the assay with Dengue virus, 29% against Prothrombin (Bos taurus), 13% in the assay with Escherichia coli [1] and 40% with Escherichia coli [2].
In the same order, the values of `O=C1NC(=S)N/C1=C\c1ccc(O)cc1` are 48%, 39%, 11% and “inactive”.
For `O=C1NC(=O)/C(=C/c2ccc(Cl)cc2Cl)N1` the same measures were 15%, “inactive”, “inactive” and “inactive”.
With `O=C1NC(=S)N/C1=C\c1sccc1Br`, the inhibition in the assay with Dengue virus was determined as 44%; on Prothrombin (Bos taurus), 11%; in the assay with Escherichia coli [1] it was 31%. The inhibition result in the assay on Escherichia coli [2] is “inactive”.
For the compound `O=C1NC(=O)/C(=C/c2ccccc2)N1`, the figures for the inhibition with Dengue virus, in the assay with Escherichia coli [1] and in the assay on Escherichia coli [2] were 38%, 100% and 17%, respectively. The inhibition result at Prothrombin (Bos taurus) is “inactive”.
For `O=C1NC(=S)N/C1=C\C=C\c1ccco1` the same measures were 37%, 69%, 23% and 38%.
For `C/C(=C1/NC(=S)NC1=O)c1ccc(C2CCCCC2)cc1` the same measures were 12%, 13%, 58% and “inactive”.
In the same order, the values of `O=C1NC(=O)/C(=C/c2cccs2)N1` are 16%, “inactive”, “inactive” and 22%.
As for `O=C1NC(=S)N/C1=C\c1cc(Br)cs1`, the inhibition came to 42% in the assay on Dengue virus, 15% against Prothrombin (Bos taurus), 57% in the assay on Escherichia coli [1] and 11% with Escherichia coli [2].
Regarding `CN(C)c1ccc(/C=C2\NC(=O)NC2=O)cc1`, the inhibition was determined as 29% in the assay with Dengue virus and 16% against Prothrombin (Bos taurus). The inhibition result with Escherichia coli [1] and with Escherichia coli [2] was “inactive” in each case.
`O=C1NC(=S)S/C1=C\c1sccc1Br`: the values for the inhibition in the assay with Dengue virus, at Prothrombin (Bos taurus) and in the assay with Escherichia coli [1] were 60%, 24% and 20%, respectively. For the same compound, the inhibition entry in the assay on Escherichia coli [2] is “inactive”.
For `O=C1NC(=O)/C(=C/c2ccc([N+](=O)[O-])cc2)N1` the same measures were 26%, “inactive”, “inactive” and “inactive”.
For `COc1ccc(/C=C2\NC(=O)NC2=O)cc1` the same measures were 24%, 10%, “inactive” and 10%.
In the same order, the values of `O=C1NC(=O)/C(=C/c2ccc3ccccc3c2)N1` are 36%, “inactive”, “inactive” and 46%.

The inhibition is the share of the control response that was lost under treatment.
